Test results taken from publication PMC10975586 (ACS Omega, 2024).
Several values for one entry are separate records, joined by “and”; a condition that tells them apart may be missing. Equal entries are not always repeated. Entries after “also recorded” stand apart in the source; their conditions may differ. Where two headings read alike, the source gives them in different places.

Tests used:
jack bean (JB) urease = jack bean (JB) urease (Canavalia ensiformis, UniProt P07374); experiment: Urease inhibitory assay; type: biochemical; conditions: for urease inhibitory profile (in words) / inhibition (%) at 0.25 mM: JB urease; for inhibition at 250 µM: read-out: inhibition (%) at 0.25 mM, JB urease; for inhibition at 250 µM / inhibition (%) at 0.25 mM: 0.25 mM, mean ± SEM, n = 3–4
JB urease enzyme = JB urease enzyme (Canavalia ensiformis, UniProt P07374); experiment: Kinetic analysis of JB urease inhibition; type: biochemical, jack bean; conditions: for Vmax: in presence of the inhibitor
How it was run: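 Jack bean urease (1 unit/well) in 50 mM phosphate buffer pH 7.4 is preincubated with test compound for 10 min at 37 °C. Urea is added from a 50 mM solution and the reaction runs 15 min. Phenol-alkali reagent stops it, and A630 is read after 10 min. Mode of inhibition, Km, Vmax and Ki come from double-reciprocal plots and nonlinear regression (mean ± SEM, n = 3).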

JB urease enzyme, sequence (P07374 whole entry, looked up): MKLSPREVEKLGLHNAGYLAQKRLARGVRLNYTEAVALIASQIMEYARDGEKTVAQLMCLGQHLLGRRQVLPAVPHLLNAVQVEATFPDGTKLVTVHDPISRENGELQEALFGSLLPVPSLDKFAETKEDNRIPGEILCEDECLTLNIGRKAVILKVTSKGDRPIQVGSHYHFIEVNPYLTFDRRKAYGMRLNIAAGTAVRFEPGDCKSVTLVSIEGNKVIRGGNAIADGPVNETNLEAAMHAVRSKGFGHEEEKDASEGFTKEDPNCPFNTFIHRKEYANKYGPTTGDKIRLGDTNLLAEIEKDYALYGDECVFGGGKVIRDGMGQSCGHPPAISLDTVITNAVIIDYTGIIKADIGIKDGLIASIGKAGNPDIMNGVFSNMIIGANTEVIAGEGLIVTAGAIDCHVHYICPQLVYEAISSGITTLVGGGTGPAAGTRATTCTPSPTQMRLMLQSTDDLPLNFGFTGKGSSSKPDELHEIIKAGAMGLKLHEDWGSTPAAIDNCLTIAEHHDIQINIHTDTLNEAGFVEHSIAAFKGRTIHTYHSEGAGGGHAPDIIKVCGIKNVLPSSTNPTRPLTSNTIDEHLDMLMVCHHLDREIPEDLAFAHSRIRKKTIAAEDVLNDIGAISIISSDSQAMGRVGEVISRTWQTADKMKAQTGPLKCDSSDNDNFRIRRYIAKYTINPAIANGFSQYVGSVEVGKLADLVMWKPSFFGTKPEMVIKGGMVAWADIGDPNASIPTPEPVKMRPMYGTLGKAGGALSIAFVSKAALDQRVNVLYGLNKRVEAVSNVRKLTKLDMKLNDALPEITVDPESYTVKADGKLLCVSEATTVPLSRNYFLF
jack bean (JB) urease, sequence (P07374 whole entry, looked up): as above

| SMILES | IC50 (jack bean (JB) urease) [µM] | inhibition at 250 µM (jack bean (JB) urease) [%] | also measured |
| --- | --- | --- | --- |
| COc1c(N2C[C@@H]3CCCN[C@@H]3C2)c(F)cc2c(=O)c(C(=O)O)cn(C3CC3)c12 [moxifloxacin] | 135.3 ± 0.39 | 75.27 ± 0.74 | urease inhibitory profile (in words) (jack bean (JB) urease): weak urease inhibitions; also recorded: weak enzyme inhibitors |
| CO/N=C(\C(=O)N[C@@H]1C(=O)N2C(C(=O)O)=C(COC(C)=O)CS[C@H]12)c1csc(N)n1 [cefotaxime] | 27.4 ± 0.74 | 81.9 ± 1.46 |  |
| CC1=C(C(=O)O)N2C(=O)[C@@H](NC(=O)[C@H](N)C3=CCC=CC3)[C@H]2SC1 [cefradine] | 226.8 ± 0.95 | 54.9 ± 1.54 |  |
| CC=CC1=C(C(=O)O)N2C(=O)[C@@H](NC(=O)[C@H](N)c3ccc(O)cc3)[C@H]2SC1 [cefprozil] |  |  | inhibition (%) at 0.25 mM (jack bean (JB) urease): 42.76 ± 0.27% |
| C[C@@H]1CN(c2c(F)c(N)c3c(=O)c(C(=O)O)cn(C4CC4)c3c2F)C[C@H](C)N1 [sparfloxacin] | 213.9 ± 0.32 | 57.6 ± 0.62 |  |
| C=CC1=C(C(=O)O)N2C(=O)[C@@H](NC(=O)/C(=N\OCC(=O)O)c3csc(N)n3)[C@H]2SC1 [cefixime] | 215.5 ± 0.76 | 68.5 ± 1.85 | urease inhibitory profile (in words) (jack bean (JB) urease): poor inhibitory potential |
| CC1=C(C(=O)O)N2C(=O)[C@@H](NC(=O)[C@H](N)c3ccc(O)cc3)[C@H]2SC1 [cefadroxil] | 21.4 ± 0.64 | 91.27 ± 0.85 |  |
| NC(N)=S [thiourea] |  |  | inhibition (%) at 0.25 mM (jack bean (JB) urease): 98.21 ± 0.18%; type of inhibition (JB urease enzyme; JB urease): competitive; Vmax (JB urease enzyme; JB urease): 110.1 µM/min; Ki (JB urease enzyme; JB urease, inhibitory constant): 19.7 µM |
| CC1=C(C(=O)O)N2C(=O)[C@@H](NC(=O)[C@H](N)c3ccccc3)[C@H]2SC1 [cefalexin] | 145.8 ± 0.37 | 72.5 ± 0.94 | urease inhibitory profile (in words) (jack bean (JB) urease): poor inhibitory potential |
| CO/N=C(\C(=O)N[C@@H]1C(=O)N2C(C(=O)O)=C(COC(N)=O)CS[C@H]12)c1ccco1 [cefuroxime] | 241.5 ± 0.87 | 51.7 ± 1.56 |  |
| CC1COc2c(N3CCN(C)CC3)c(F)cc3c(=O)c(C(=O)O)cn1c23 (stereo not shown) [ofloxacin] | 13.2 ± 0.32 | 83.67 ± 0.67 | Ki (JB urease enzyme): 5.43 µM; type of inhibition (JB urease enzyme; JB urease): competitive inhibition; also recorded: competitive inhibitors; Vmax (JB urease enzyme; JB urease): 86.62 µM/min |
| CO/N=C(\C(=O)N[C@@H]1C(=O)N2C(C(=O)[O-])=C(C[N+]3(C)CCCC3)CS[C@H]12)c1csc(N)n1 [cefepime] | 78.65 ± 0.45 | 73.3 ± 1.35 |  |
| O=C(O)c1cn(C2CC2)c2cc(N3CCNCC3)c(F)cc2c1=O [ciprofloxacin] | 134.5 ± 0.52 | 78.3 ± 0.85 | urease inhibitory profile (in words) (jack bean (JB) urease): weak enzyme inhibitors; urease inhibitory profile (in words) (jack bean (JB) urease; listed as Ciprofloxacin): weak urease inhibitions |
| CO/N=C(\C(=O)N[C@@H]1C(=O)N2C(C(=O)O)=CCS[C@H]12)c1csc(N)n1 [ceftizoxime] |  | 32.41 ± 0.24 |  |
| COCC1=C(C(=O)O)N2C(=O)[C@@H](NC(=O)/C(=N\OC)c3csc(N)n3)[C@H]2SC1 [cefpodoxime] | 23.7 ± 0.82 | 91.3 ± 1.86 |  |
| C[C@H]1COc2c(N3CCN(C)CC3)c(F)cc3c(=O)c(C(=O)O)cn1c23 [levofloxacin] | 7.24 ± 0.29 | 81.92 ± 0.62 | Ki (JB urease enzyme): 4.91 µM; maximum velocity (JB urease enzyme; JB urease): 84.51 μm/min; type of inhibition (JB urease enzyme; JB urease): competitive inhibitors; Vmax (JB urease enzyme; JB urease): 84.51 µM/min; type of inhibition (JB urease enzyme; JB urease, listed as Levofloxacin): competitive inhibition |
| N[C@@H](C(=O)N[C@@H]1C(=O)N2C(C(=O)O)=C(Cl)CS[C@H]12)c1ccccc1 [cefaclor] | 62.9 ± 0.78 | 92.4 ± 1.53 |  |
| CCN1CCN(C(=O)N[C@@H](C(=O)N[C@@H]2C(=O)N3C(C(=O)O)=C(CSc4nnnn4C)CS[C@H]23)c2ccc(O)cc2)C(=O)C1=O [cefoperazone] |  | 34.54 ± 0.26 |  |
| CO/N=C(\C(=O)N[C@@H]1C(=O)N2C(C(=O)O)=C(CSc3nc(=O)c(=O)[nH]n3C)CS[C@H]12)c1csc(N)n1 [ceftriaxone] | 157.4 ± 0.42 | 72.6 ± 0.98 | urease inhibitory profile (in words) (jack bean (JB) urease): poor inhibitory potential |
| CO/N=C1\CN(c2nc3c(cc2F)c(=O)c(C(=O)O)cn3C2CC2)CC1CN (stereo not shown) [gemifloxacin] | 16.5 ± 0.85 | 92.5 ± 1.35 |  |
| CC(C)(O/N=C(\C(=O)N[C@@H]1C(=O)N2C(C(=O)[O-])=C(C[n+]3ccccc3)CS[C@H]12)c1csc(N)n1)C(=O)O [ceftazidime] | 123.6 ± 0.19 |  | inhibition (%) at 0.25 mM (jack bean (JB) urease): 76.94 ± 1.57% and 49.52 ± 1.78% |
